pIC50: −log10 of the molar value. Active and inactive are the calls of the source. The calls are words filed in the database; no cut-off is given here.
Tests used:
[1] = Antiproliferative activity against human A549 cells after 72 hrs by MTT assay; type: functional, cell-based; settings: A549, 72 h
How it was run: (§1)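 Cells in RPMI-1640 with 10% FBS, penicillin/streptomycin, 37 °C, 5% CO₂; seeded 3000-5000 cells/well, left overnight (16 h), then medium replaced with fresh medium holding serial dilutions in triplicate for 72 h. MTT read-out; viability = absorbance of treated/solvent control × 100%. Stattic served as reference.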

[2] = Antiproliferative activity against human MCF7 cells after 72 hrs by MTT assay; type: functional, cell-based; settings: MCF7, 72 h; how it was run: as §1
[3] = Antiproliferative activity against human HCT116 cells after 72 hrs by MTT assay; type: functional, cell-based; settings: HCT-116, 72 h; how it was run: as §1
[4] = test system: MDA-MB-231; assay: Potency index, ratio of stattic IC50 to compound IC50 for human MDA-MB-231 cells; type: functional
[5] = test system: A549; assay: Potency index, ratio of stattic IC50 to compound IC50 for human A549 cells; type: functional
[6] = test system: HCT-116; assay: Potency index, ratio of stattic IC50 to compound IC50 for human HCT116 cells; type: functional
[7] = biological target: Signal transducer and activator of transcription 3 (Homo sapiens) (UniProt P40763); assay: Inhibition of STAT3 phosphorylation at Tyr-705 residue in human MDA-MB-231 cells after 24 hrs by Western blot method; type: cell-based
Signal transducer and activator of transcription 3 (Homo sapiens), sequence (P40763 whole entry): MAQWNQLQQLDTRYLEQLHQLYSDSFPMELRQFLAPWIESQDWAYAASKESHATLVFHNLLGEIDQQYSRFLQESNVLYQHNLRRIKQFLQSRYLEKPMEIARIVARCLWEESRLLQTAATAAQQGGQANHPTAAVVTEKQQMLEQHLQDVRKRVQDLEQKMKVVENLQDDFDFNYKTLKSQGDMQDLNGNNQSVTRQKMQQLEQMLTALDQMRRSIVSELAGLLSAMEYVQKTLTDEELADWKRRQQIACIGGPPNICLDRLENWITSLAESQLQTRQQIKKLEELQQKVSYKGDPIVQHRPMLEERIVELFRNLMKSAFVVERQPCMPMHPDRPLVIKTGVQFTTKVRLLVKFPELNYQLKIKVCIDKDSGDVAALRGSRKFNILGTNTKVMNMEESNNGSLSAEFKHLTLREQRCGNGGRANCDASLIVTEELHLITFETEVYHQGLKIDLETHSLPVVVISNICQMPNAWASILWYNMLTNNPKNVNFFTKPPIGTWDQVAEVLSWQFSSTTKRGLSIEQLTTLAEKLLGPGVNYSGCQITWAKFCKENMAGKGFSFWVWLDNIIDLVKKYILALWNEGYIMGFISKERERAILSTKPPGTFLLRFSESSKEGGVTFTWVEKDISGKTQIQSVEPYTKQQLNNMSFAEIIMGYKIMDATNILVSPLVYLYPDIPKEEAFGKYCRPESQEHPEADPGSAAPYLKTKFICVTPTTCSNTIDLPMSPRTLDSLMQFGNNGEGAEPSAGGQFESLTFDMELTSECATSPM

[8] = Effect on total STAT3 protein level in human MDA-MB-231 cells at 1 to 5 uM after 24 hrs by Western blot method; type: cell-based; settings: mda-mb-231, 24 h
How it was run: (§2)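 MDA-MB-231 cells treated 24 h, trypsinised and lysed in RIPA buffer (50 mM Tris-HCl pH 7.4, 150 mM NaCl, 0.25% deoxycholate, 1% NP-40, 1 mM EDTA, protease inhibitors). Equal total protein from whole-cell lysates immunoblotted; Stattic 5 µM used as comparator.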

[9] = biological target: Signal transducer and activator of transcription 3 (Homo sapiens) (UniProt P40763); assay: Inhibition of IL-6-stimulated STAT3 phosphorylation in human MDA-MB-231 cells preincubated for 12 hrs followed by IL-6 addition measured after 30 mins by Western blot method; type: cell-based
How it was run: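 Cells adhered overnight in 6-well plates, then serum-starved. Left untreated or given 1-5 µM for 12 h, then stimulated with IL-6 (25 ng/mL). Harvested 30 min later for western blot of p-STAT3.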

[10] = biological target: Signal transducer and activator of transcription 3 (Homo sapiens) (UniProt P40763); assay: Inhibition of STAT3 dimer DNA binding activity in human MDA-MB-231 nuclear extract at 1 to 5 uM preincubated for 24 hrs followed by addition of [32P]hSIE by electrophoretic mobility shift assay
How it was run: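 Cells treated 24 h in fresh growth medium. Nuclear extracts of equal total protein incubated with ³²P-labelled hSIE oligonucleotide probe and resolved by EMSA; Stattic 5 µM as comparator.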

[11] = biological target: Signal transducer and activator of transcription 3 (Homo sapiens) (UniProt P40763); assay: Inhibition of STAT3 in human MDA-MB-231 cells assessed as downregulation of Bcl2 expression at 1 to 5 uM after 24 hrs by Western blot method; type: cell-based; how it was run: as §2
[12] = test system: MDA-MB-231; assay: Induction of apoptosis in human MDA-MB-231 cells assessed as increase in cleaved caspase-3 expression at 1 to 5 uM after 24 hrs by Western blot method; type: functional, cell-based; how it was run: as §2
[13] = test system: MDA-MB-231; assay: Induction of apoptosis in human MDA-MB-231 cells after 24 hrs by Annexin-V FITC/propidium iodide staining based flow cytometry; type: functional, cell-based
[14] = test system: MDA-MB-231; assay: Induction of apoptosis in human MDA-MB-231 cells assessed as live cells at 1 uM after 24 hrs by Annexin-V FITC/propidium iodide staining based flow cytometry (reference value: 90.3%); type: functional
[15] = test system: MDA-MB-231; assay: Induction of apoptosis in human MDA-MB-231 cells assessed as early apoptotic cells at 1 uM after 24 hrs by Annexin-V FITC/propidium iodide staining based flow cytometry (reference value: 3.8%); type: functional
[16] = test system: MDA-MB-231; assay: Induction of apoptosis in human MDA-MB-231 cells assessed as late apoptotic cells at 1 uM after 24 hrs by Annexin-V FITC/propidium iodide staining based flow cytometry (reference value: 1.8%); type: functional
[17] = test system: MDA-MB-231; assay: Induction of apoptosis in human MDA-MB-231 cells assessed as necrotic cells at 1 uM after 24 hrs by Annexin-V FITC/propidium iodide staining based flow cytometry (reference value: 4.1%); type: functional
[18] = test system: MDA-MB-231; assay: Induction of apoptosis in human MDA-MB-231 cells assessed as early apoptotic cells at 3 uM after 24 hrs by Annexin-V FITC/propidium iodide staining based flow cytometry (reference value: 3.8%); type: functional
[19] = test system: MDA-MB-231; assay: Induction of apoptosis in human MDA-MB-231 cells assessed as late apoptotic cells at 3 uM after 24 hrs by Annexin-V FITC/propidium iodide staining based flow cytometry (reference value: 1.8%); type: functional
[20] = test system: MDA-MB-231; assay: Induction of apoptosis in human MDA-MB-231 cells assessed as necrotic cells at 3 uM after 24 hrs by Annexin-V FITC/propidium iodide staining based flow cytometry (reference value: 4.1%); type: functional
[21] = test system: MDA-MB-231; assay: Induction of apoptosis in human MDA-MB-231 cells assessed as live cells at 5 uM after 24 hrs by Annexin-V FITC/propidium iodide staining based flow cytometry (reference value: 90.3%); type: functional
[22] = test system: MDA-MB-231; assay: Induction of apoptosis in human MDA-MB-231 cells assessed as early apoptotic cells at 5 uM after 24 hrs by Annexin-V FITC/propidium iodide staining based flow cytometry (reference value: 3.8%); type: functional
[23] = test system: MDA-MB-231; assay: Induction of apoptosis in human MDA-MB-231 cells assessed as necrotic cells at 5 uM after 24 hrs by Annexin-V FITC/propidium iodide staining based flow cytometry (reference value: 4.1%); type: functional
[24] = test system: MDA-MB-231; assay: Induction of apoptosis in human MDA-MB-231 cells assessed as early apoptotic cells at 7 uM after 24 hrs by Annexin-V FITC/propidium iodide staining based flow cytometry (reference value: 3.8%); type: functional
[25] = test system: MDA-MB-231; assay: Induction of apoptosis in human MDA-MB-231 cells assessed as necrotic cells at 7 uM after 24 hrs by Annexin-V FITC/propidium iodide staining based flow cytometry (reference value: 4.1%); type: functional
[26] = test system: MDA-MB-231; assay: Induction of ROS generation in human MDA-MB-231 cells at 1 uM after 24 hrs by DCFH-DA staining based flow cytometry relative to control; type: functional
How it was run: (§3)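 3 × 10⁵ cells/well in 6-well plates treated 24 h (0, 1, 3, 5 µM). Medium replaced with serum-free medium holding DCFH-DA at 10 µM final, 20 min at 37 °C. Cells washed twice, trypsinised, resuspended in warm PBS and read by flow cytometry.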

[27] = test system: MDA-MB-231; assay: Induction of ROS generation in human MDA-MB-231 cells at 3 uM after 24 hrs by DCFH-DA staining based flow cytometry relative to control; type: functional; how it was run: as §3
[28] = test system: MDA-MB-231; assay: Inhibition of colony formation in human MDA-MB-231 cells up to 6 uM incubated for 24 hrs measured after 14 days by crystal violet staining based assay; type: functional, cell-based
How it was run: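 Cells plated at 800-1000 per well in 6-well plates. Treated next day with vehicle or 0.5-6 µM for 24 h, then grown 10-14 d until colonies appeared. Stained with crystal violet for 4 h; colonies scored manually.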

[29] = test system: Mus musculus; assay: Toxicity in ICR mouse implanted with mouse 4T1 cells assessed as body weight loss at 10 mg/kg, ip daily for 11 days measured daily during compound dosing; type: organism-based; settings: in vivo, 264 h
How it was run: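 4T1-bearing male ICR mice (5 weeks, 6/group), dosed i.p. with PBS/DMSO (8:2) vehicle control. Body weight recorded daily. BI% = (1 − mean treated/mean control body weight) × 100.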

## O=S1(=O)C=Cc2cccc(Nc3cccc(C(F)(F)F)c3)c21
[1]
  pIC50: 6.44
[2]
  pIC50: 6.12
[3]
  pIC50: 6.48
[4]
  Ratio IC50: 1.5 - 12
[5]
  Ratio IC50: 1.5 - 12
[6]
  Ratio IC50: 1.5 - 12
[7]
  inhibition: Dose-dependent effect
[8]
  Activity: Non-Toxic
[9]
  inhibition: Dose-dependent effect
[10]
  inhibition: Active
[11]
  inhibition: Active
[12]
  Activity: Active
[13]
  Activity: Dose-dependent effect
[14]
  Activity: 84.2%
[15]
  Activity: 6.3%
[16]
  Activity: 3.4%
[17]
  Activity: 6.2%
[18]
  Activity: 6.8%
[19]
  Activity: 4.1%
[20]
  Activity: 5.8%
[21]
  Activity: 75.3%
[22]
  Activity: 10.3%
[23]
  Activity: 7.2%
[24]
  Activity: 12.2%
[25]
  Activity: 6.9%
[26]
  fold change (FC): 1.37
[27]
  fold change (FC): 1.74
[28]
  inhibition: Active
[29]
  Activity: Non-Toxic

Reference: ChEMBL document CHEMBL3877271, “Antagonizing STAT3 activation with benzo[b]thiophene 1, 1-dioxide based small molecules” (Eur J Med Chem, 2017)
